Converted amounts (≈) assume the structure as drawn.
Experiments:
Assay type in all cases: functional
Settings in all cases: time 18-24 hrs
Staphylococcus aureus [1] = experiment: Antibacterial activity against Staphylococcus aureus ATCC 25923 measured after 18 to 24 hrs by microtiter dilution method
Outline: (§1)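 Compounds were taken up in 25% DMSO at 64 μg/mL and serially diluted two-fold in water (11 dilutions). Log-phase bacteria grown in MHB were diluted to 10^5-10^6 CFU/mL and mixed 1:1 with the dilutions. Plates were incubated at 37 °C for 18-24 h. MIC was the lowest concentration giving no growth by OD492, averaged over three independent experiments.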

[2] = test system: Staphylococcus epidermidis; experiment: Antibacterial activity against Staphylococcus epidermidis ATCC 51625 measured after 18 to 24 hrs by microtiter dilution method; outline: as §1
Staphylococcus aureus [3] = experiment: Antibacterial activity against Staphylococcus aureus BNCC 337371 measured after 18 to 24 hrs by microtiter dilution method; outline: as §1
[4] = test system: Streptococcus dysgalactiae; experiment: Antibacterial activity against Streptococcus dysgalactiae measured after 18 to 24 hrs by microtiter dilution method; outline: as §1
Streptococcus agalactiae = experiment: Antibacterial activity against Streptococcus agalactiae measured after 18 to 24 hrs by microtiter dilution method; outline: as §1
Enterococcus faecalis = experiment: Antibacterial activity against Enterococcus faecalis measured after 18 to 24 hrs by microtiter dilution method; outline: as §1
Pasteurella multocida = experiment: Antibacterial activity against Pasteurella multocida CVCC 1659 measured after 18 to 24 hrs by microtiter dilution method; outline: as §1
Escherichia coli = experiment: Antibacterial activity against Escherichia coli CICC 10389 measured after 18 to 24 hrs by microtiter dilution method; outline: as §1

| SMILES | MIC (Staphylococcus aureus [1]) | MIC [2] | MIC (Staphylococcus aureus [3]) | MIC [4] | MIC (Streptococcus agalactiae) | MIC (Enterococcus faecalis) | MIC (Pasteurella multocida) | MIC (Escherichia coli) |
| --- | --- | --- | --- | --- | --- | --- | --- | --- |
| C=C[C@]1(C)C[C@@H](OC(=O)CSc2nc(C)cc(N3CCC[C@H](CO)C3)n2)[C@@]2(C)[C@H](C)CC[C@]3(CCC(=O)[C@H]32)[C@@H](C)[C@@H]1O | 0.1 µM (≈ 0.06 µg/mL) | 0.21 µM (≈ 0.126 µg/mL) | 0.21 µM (≈ 0.126 µg/mL) | 0.05 µM (≈ 0.03 µg/mL) | 0.05 µM (≈ 0.03 µg/mL) | 26.7 µM (≈ 16 µg/mL) | 26.7 µM (≈ 16 µg/mL) | > 53.5 µM |
| C=C[C@]1(C)C[C@@H](OC(=O)CSc2nc(C)cc(N3CCNCC3)n2)[C@@]2(C)[C@H](C)CC[C@]3(CCC(=O)[C@H]32)[C@@H](C)[C@@H]1O | 0.11 µM (≈ 0.0628 µg/mL) | 0.22 µM (≈ 0.126 µg/mL) | 0.11 µM (≈ 0.0628 µg/mL) | 0.05 µM (≈ 0.0285 µg/mL) | 0.11 µM (≈ 0.0628 µg/mL) | 14 µM (≈ 8.01 µg/mL) | 28.1 µM (≈ 16 µg/mL) | > 56.1 µM |
| C=C[C@]1(C)C[C@@H](OC(=O)CSc2nc(C)cc(N3CCN(CCO)CC3)n2)[C@@]2(C)[C@H](C)CC[C@]3(CCC(=O)[C@H]32)[C@@H](C)[C@@H]1O | 0.1 µM (≈ 0.0615 µg/mL) | 0.2 µM (≈ 0.123 µg/mL) | 0.41 µM (≈ 0.252 µg/mL) | 0.1 µM (≈ 0.0615 µg/mL) | 0.1 µM (≈ 0.0615 µg/mL) | 26 µM (≈ 16 µg/mL) | 26 µM (≈ 16 µg/mL) | > 52.1 µM |
| C=C[C@]1(C)C[C@@H](OC(=O)CSc2nc(C)cc(OC)n2)[C@@]2(C)[C@H](C)CC[C@]3(CCC(=O)[C@H]32)[C@@H](C)[C@@H]1O | 0.24 µM (≈ 0.124 µg/mL) | 0.24 µM (≈ 0.124 µg/mL) | 0.24 µM (≈ 0.124 µg/mL) | 0.12 µM (≈ 0.062 µg/mL) | 0.24 µM (≈ 0.124 µg/mL) | 31 µM (≈ 16 µg/mL) | 62 µM (≈ 32 µg/mL) | > 62 µM |
| C=C[C@]1(C)C[C@@H](OC(=O)CS[C@@H]2C[C@H]3CC[C@@H](C2)N3C)[C@@]2(C)[C@H](C)CC[C@]3(CCC(=O)[C@H]32)[C@@H](C)[C@@H]1O | 0.24 µM (≈ 0.124 µg/mL) | 0.12 µM (≈ 0.0621 µg/mL) | 0.12 µM (≈ 0.0621 µg/mL) | 0.06 µM (≈ 0.0311 µg/mL) | 0.06 µM (≈ 0.0311 µg/mL) | 15.4 µM (≈ 8 µg/mL) | 0.97 µM (≈ 0.502 µg/mL) | 30.9 µM (≈ 16 µg/mL) |
| C=C[C@]1(C)C[C@@H](OC(=O)CSc2nc(C)cc(OCC)n2)[C@@]2(C)[C@H](C)CC[C@]3(CCC(=O)[C@H]32)[C@@H](C)[C@@H]1O | 0.12 µM (≈ 0.0637 µg/mL) | 0.24 µM (≈ 0.127 µg/mL) | 0.12 µM (≈ 0.0637 µg/mL) | 0.12 µM (≈ 0.0637 µg/mL) | 0.24 µM (≈ 0.127 µg/mL) | 15.1 µM (≈ 8.01 µg/mL) | > 60.4 µM | > 60.4 µM |
| C=C[C@]1(C)C[C@@H](OC(=O)CSc2nc(C)cc(OC(C)C)n2)[C@@]2(C)[C@H](C)CC[C@]3(CCC(=O)[C@H]32)[C@@H](C)[C@@H]1O | 0.46 µM (≈ 0.251 µg/mL) | 0.46 µM (≈ 0.251 µg/mL) | 0.23 µM (≈ 0.125 µg/mL) | 0.92 µM (≈ 0.501 µg/mL) | 0.23 µM (≈ 0.125 µg/mL) | 58.8 µM (≈ 32 µg/mL) | > 58.8 µM | > 58.8 µM |
| C=C[C@]1(C)C[C@@H](OC(=O)CSc2nc(C)cc(N3CCC(CCO)CC3)n2)[C@@]2(C)[C@H](C)CC[C@]3(CCC(=O)[C@H]32)[C@@H](C)[C@@H]1O | 0.1 µM (≈ 0.0614 µg/mL) | 0.2 µM (≈ 0.123 µg/mL) | 0.2 µM (≈ 0.123 µg/mL) | 0.05 µM (≈ 0.0307 µg/mL) | 0.05 µM (≈ 0.0307 µg/mL) | 26.1 µM (≈ 16 µg/mL) | 52.2 µM (≈ 32 µg/mL) | > 52.2 µM |
| C=C[C@]1(C)C[C@@H](OC(=O)CSc2nc(C)cc(OCCCC)n2)[C@@]2(C)[C@H](C)CC[C@]3(CCC(=O)[C@H]32)[C@@H](C)[C@@H]1O | 1.79 µM (≈ 1 µg/mL) | 1.79 µM (≈ 1 µg/mL) | 3.58 µM (≈ 2 µg/mL) | 0.45 µM (≈ 0.251 µg/mL) | 0.9 µM (≈ 0.503 µg/mL) | 57.3 µM (≈ 32 µg/mL) | > 57.3 µM | > 57.3 µM |

Source: ChEMBL document CHEMBL4706538, “Novel pleuromutilin derivatives with substituted 6-methylpyrimidine: Design, synthesis and antibacterial evaluation” (2020)
